# From ChEMBL document CHEMBL1135477, “Antifungal agents. 10. New derivatives of 1-[(aryl)[4-aryl-1H-pyrrol-3-yl]methyl]-1H-imidazole, synthesis, anti-candida activity, and quantitative structure-analysis relationship studies” (J Med Chem, 2002)
# Key:
# Type in all cases: functional
# [1] = system: Candida albicans; assay: In vitro antifungal activity against 40 strains of Candida albicans at pH 5.8; (range is from 2 to 128)
# In short: (§1)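 Broth serial-dilution MIC against 40 clinical C. albicans isolates from hospitalized patients, grown in Sabouraud broth at pH 7.2 or 5.8. Cells were pre-grown 18 h at 37 °C, inoculated at 10³/mL, and read at 24 h, 37 °C. Doubling dilutions ran 0.25–256 μg/mL from a DMSO/water solution. MIC was the lowest concentration with no visible growth against a DMSO/water blank.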
# [2] = system: Candida; assay: Tested In vitro for antifungal activity against Candida species. at pH 7.2; (percent of resistant species at 256 ug/mL)
# In short: (§2)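 Broth serial-dilution test in Sabouraud broth at pH 7.2 or 5.8, against 3 fresh clinical non-albicans isolates (two C. glabrata, one C. krusei). Inocula were 10³/mL, pre-grown 18 h at 37 °C. Compound was twofold-diluted over 0.25–256 µg/mL and read at 24 h, 37 °C for visible growth.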
# [3] = system: Candida; assay: Tested in vitro for antifungal activity against Candida species. at pH 5.8 (percent of resistant species at 256 ug/mL); in short: as §2
# [4] = system: Candida albicans; assay: In vitro antifungal activity against 40 strains of Candida albicans at pH 5.8; in short: as §1
# [5] = target: Lanosterol 14-alpha demethylase (Candida albicans (strain SC5314 / ATCC MYA-2876) (Yeast), UniProt P10613); assay: Anticandida activity- (MIC90 compound) / (MIC90 bifonazole)
# Sequence of Lanosterol 14-alpha demethylase (P10613 whole entry): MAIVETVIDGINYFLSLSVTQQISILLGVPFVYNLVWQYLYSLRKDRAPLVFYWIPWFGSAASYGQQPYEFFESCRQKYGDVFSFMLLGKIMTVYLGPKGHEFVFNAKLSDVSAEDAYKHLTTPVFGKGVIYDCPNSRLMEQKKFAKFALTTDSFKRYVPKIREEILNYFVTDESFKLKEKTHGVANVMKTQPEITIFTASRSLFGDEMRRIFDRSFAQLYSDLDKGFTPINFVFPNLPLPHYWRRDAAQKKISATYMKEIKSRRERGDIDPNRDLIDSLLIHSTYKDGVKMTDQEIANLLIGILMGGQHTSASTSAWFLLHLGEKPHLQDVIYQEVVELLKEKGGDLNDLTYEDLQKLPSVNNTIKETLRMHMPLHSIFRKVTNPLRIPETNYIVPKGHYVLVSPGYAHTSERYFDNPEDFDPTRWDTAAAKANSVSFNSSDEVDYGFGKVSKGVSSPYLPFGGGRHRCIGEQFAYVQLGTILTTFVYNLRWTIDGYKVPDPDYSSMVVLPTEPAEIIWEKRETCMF
# [6] = system: Candida albicans; assay: In vitro antifungal activity against 40 strains of Candida albicans at pH 5.8; (percent of resistant species at 256 ug/mL)
# In short: (§3)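 Broth serial-dilution test in Sabouraud broth at pH 7.2 or 5.8, against 40 fresh clinical C. albicans isolates from hospitalized patients. Inocula were 10³/mL, pre-grown 18 h at 37 °C in Sabouraud dextrose broth. Compound from a DMSO/water stock was twofold-diluted over 0.25–256 µg/mL. Visible growth was read at 24 h, 37 °C.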
# [7] = system: Candida albicans; assay: In vitro antifungal activity against 40 strains of Candida albicans at pH 7.2; (percent of resistant species at 256 ug/mL); in short: as §3
# [8] = system: Candida albicans; assay: In vitro antifungal activity against 40 strains of Candida albicans at pH 7.2; minimum inhibitory concentration (range is from 2 to 256); in short: as §1
# [9] = system: Candida; assay: Tested In vitro for antifungal activity against Candida species. at pH 7.2; (range is from 8 to 128)
# In short: (§4)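 Liquid serial-dilution MIC against 3 freshly isolated clinical Candida strains (two C. glabrata, one C. krusei) in Sabouraud broth at pH 7.2 or 5.8. Inoculum was 10³/mL after 18 h pre-culture at 37 °C, read at 24 h, 37 °C. Range was 0.25–256 μg/mL. Endpoint was no visible growth versus a DMSO/water blank.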
# [10] = system: Candida; assay: Tested in vitro for antifungal activity against Candida species. at pH 5.8 (range is from 16 to 256); in short: as §4
# [11] = system: Candida; assay: Tested In vitro for antifungal activity against Candida species. at pH 7.2; in short: as §4
# [12] = system: Candida; assay: Tested in vitro for antifungal activity against Candida species. at pH 5.8; in short: as §4
# [13] = system: Candida albicans; assay: In vitro antifungal activity against 40 strains of Candida albicans at pH 7.2; in short: as §1
# [14] = system: Candida; assay: Tested in vitro for antifungal activity against Candida species. at pH 7.2 (percent of resistant species at 256 ug/mL); in short: as §2
# [15] = system: Candida albicans; assay: Tested in vitro for antifungal activity against Candida albicans at pH 5.8; in short: as §1
# [16] = system: Candida albicans; assay: In vitro antifungal activity against Candida albicans (40 strains) at pH 7.2(value ranges from 0.5 to 32); in short: as §1
# [17] = system: Candida albicans; assay: Tested in vitro for antifungal activity against Candida albicans at pH 5.8 (range 1-8); in short: as §1
# [18] = system: Candida; assay: Tested in vitro for antifungal activity against Candida species. at pH 7.2 (value ranges from 0.5 to 8)
# In short: (§5)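 Fresh clinical isolates (two C. glabrata, one C. krusei) were pre-grown 18 h at 37 °C in Sabouraud dextrose broth. Broth double-dilution was run in Sabouraud broth at pH 5.8 or 7.2 over 0.25–256 µg/mL from a DMSO/water stock, with 10³/mL inoculum.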
# [19] = system: Candida; assay: Tested in vitro for antifungal activity against Candida species. at pH 7.2; in short: as §5
# [20] = system: Candida albicans; assay: In vitro antifungal activity against Candida albicans (40 strains) at pH 5.8,(percent of resistant species at 256 ug/mL); in short: as §3
# [21] = system: Candida albicans; assay: In vitro antifungal activity against Candida albicans (40 strains) at pH 7.2,(percent of resistant species at 256 ug/mL); in short: as §3
# [22] = system: Candida albicans; assay: In vitro antifungal activity against Candida albicans (40 strains) at pH 7.2; in short: as §1
# [23] = system: Candida; assay: In vitro antifungal activity against 40 strains at pH 5.8,(percent of resistant species at 256 ug/mL); in short: as §3
# [24] = system: Candida albicans; assay: IIn vitro antifungal activity against 40 strains of Candida albicans at pH 7.2; minimum inhibitory concentration (range is from 16 to 256); in short: as §1
# [25] = system: Candida albicans; assay: In vitro antifungal activity against 40 strains of Candida albicans at pH 5.8; (range is from 32 to 256); in short: as §1
# [26] = system: Candida; assay: Tested in vitro for antifungal activity against Candida species. at pH 5.8; value ranges from 128 to >256; in short: as §5
smiles,measurement,setting,value
O=[N+]([O-])c1ccc(-c2c[nH]cc2[C@@H](c2ccc(Cl)cc2Cl)n2ccnc2)cc1,Range,[1],128 µg/mL
same,Resistance,[2],0%
same,Resistance,[3],0%
same,MIC,[4],15 µg/mL
same,MIC50,[4],8 µg/mL
same,MIC90,[4],8 µg/mL
same,Ratio,[5],1.5
same,Resistance,[6],0%
same,Resistance,[7],0%
same,Range,[8],256 µg/mL
same,Range,[9],128 µg/mL
same,Range,[10],256 µg/mL
same,MIC,[11],56 µg/mL
same,MIC50,[11],32 µg/mL
same,MIC90,[11],128 µg/mL
same,MIC,[12],133 µg/mL
same,MIC50,[12],128 µg/mL
same,MIC90,[12],256 µg/mL
same,MIC,[13],14.7 µg/mL
same,MIC50,[13],8 µg/mL
same,MIC90,[13],8 µg/mL
Clc1ccc(-c2c[nH]cc2[C@H](c2ccc(Cl)cc2Cl)n2ccnc2)cc1,Resistance,[14],0%
same,Ratio,[5],0.8
same,MIC,[15],3.6 µg/mL
same,MIC50,[15],1 µg/mL
same,MIC90,[15],2 µg/mL
same,Range,[16],32 µg/mL
same,Range,[17],8 µg/mL
same,Range,[18],8 µg/mL
same,MIC,[12],6 µg/mL
same,MIC50,[12],8 µg/mL
same,MIC90,[12],64 µg/mL
same,Range,[12],64 µg/mL
same,MIC,[19],5.01 µg/mL
same,MIC50,[19],8 µg/mL
same,MIC90,[19],8 µg/mL
same,Resistance,[20],0%
same,Resistance,[21],0%
same,MIC,[22],2.14 µg/mL
same,MIC50,[22],2 µg/mL
same,MIC90,[22],4 µg/mL
same,Resistance,[23],0%
Oc1ccc(-c2c[nH]cc2[C@@H](c2ccc(Cl)cc2Cl)n2ccnc2)cc1,Range,[24],256 µg/mL
same,Range,[25],256 µg/mL
same,Resistance,[2],0%
same,Resistance,[3],67%
same,MIC,[4],150 µg/mL
same,MIC50,[4],32 µg/mL
same,MIC90,[4],128 µg/mL
same,Ratio,[5],26
same,Resistance,[6],26%
same,Resistance,[7],0%
same,Range,[26],>256 µg/mL
same,MIC,[11],256 µg/mL
same,MIC50,[11],256 µg/mL
same,MIC90,[11],256 µg/mL
same,Range,[11],256 µg/mL
same,MIC,[12],128 µg/mL
same,MIC50,[12],> 256 µg/mL
same,MIC90,[12],> 256 µg/mL
same,MIC,[13],77.8 µg/mL
same,MIC50,[13],16 µg/mL
same,MIC90,[13],256 µg/mL
